According to ChEMBL document CHEMBL5678801, “A benzothiophene inhibitor of mitogen-activated protein kinase-activated protein kinase 2 inhibits tumor necrosis factor alpha production and has oral anti-inflammatory efficacy in acute and chronic models of inflammation” (J Pharmacol Exp Ther, 2010):
pIC50: −log10 of the molar value.

What was measured:
[1] = Inhibition of IL-8 production in LPS induced human Whole blood cell preincubated with compound for 1 hr followed by LPS induction and measured after 16 hrs; assay type: functional, cell-based
Summary of the method: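 Human whole blood was stimulated ex vivo with LPS 100 ng/ml. Plasma cytokines were read by MSD 4-plex: TNFα at 4 h; IL-1β, IL-6 and IL-8 at 16 h. Data are means ±S.E.M. of two independent experiments in duplicate, three donors. IC50 by 4-parameter nonlinear regression.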

[2] = Inhibition of AMPK (unknown origin); design: species or system Homo sapiens
[3] = molecular target: T1, Serine/threonine-protein kinase 17A (Homo sapiens, UniProt Q9UEE5); assay: Inhibition of DRAK1 (unknown origin)
T1 sequence (Q9UEE5 whole entry): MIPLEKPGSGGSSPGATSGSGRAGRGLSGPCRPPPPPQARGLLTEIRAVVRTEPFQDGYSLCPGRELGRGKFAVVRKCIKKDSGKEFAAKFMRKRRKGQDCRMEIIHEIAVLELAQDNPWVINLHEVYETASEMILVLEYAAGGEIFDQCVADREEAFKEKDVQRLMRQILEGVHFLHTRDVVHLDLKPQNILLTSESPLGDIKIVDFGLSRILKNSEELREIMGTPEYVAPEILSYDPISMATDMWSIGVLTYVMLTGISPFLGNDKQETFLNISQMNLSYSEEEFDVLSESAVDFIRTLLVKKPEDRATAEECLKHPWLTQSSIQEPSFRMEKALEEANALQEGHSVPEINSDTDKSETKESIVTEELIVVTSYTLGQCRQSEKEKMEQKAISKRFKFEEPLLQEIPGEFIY
Summary of the method: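 Kinase panel: 200 kinases were first screened at 1 μM inhibitor for percent inhibition. Those above 50% inhibition were then titrated for IC50. MgATP was fixed at the Km(app) determined for each enzyme.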

[4] = Cmax in Sprague-Dawley rat at 3 mg/kg, po measured upto 24 hrs by […] analysis; assay type: ADME, organism-based; details: in vivo
Summary of the method: (§1)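 Male Sprague-Dawley rats (275-300 g), carotid-catheterized and acclimated overnight. Dosing was i.v. at 1 mpk (n=2) in 70% saline/20% PEG-400/10% ethanol, or oral at 3 mpk (n=3) as a suspension in 0.5% HPMC/Tween. Plasma drug was measured by LC-MS/MS. Cmax and Tmax were read from individual profiles. t½ came from the terminal log-linear slope and AUC by the linear trapezoidal rule. CL = dose/AUC0-∞, Vdss = CL×MRT, F = dose-normalized AUC po/iv.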

[5] = Oral bioavailability in Sprague-Dawley rat at 3 mg/kg measured upto 24 hrs by […] analysis; assay type: ADME, organism-based; details: in vivo; summary of the method: as §1
[6] = molecular target: T2, Serine/threonine-protein kinase BRSK1 (Homo sapiens, UniProt Q8TDC3); assay: Inhibition of BrSK1 (unknown origin)
T2 sequence (Q8TDC3 whole entry): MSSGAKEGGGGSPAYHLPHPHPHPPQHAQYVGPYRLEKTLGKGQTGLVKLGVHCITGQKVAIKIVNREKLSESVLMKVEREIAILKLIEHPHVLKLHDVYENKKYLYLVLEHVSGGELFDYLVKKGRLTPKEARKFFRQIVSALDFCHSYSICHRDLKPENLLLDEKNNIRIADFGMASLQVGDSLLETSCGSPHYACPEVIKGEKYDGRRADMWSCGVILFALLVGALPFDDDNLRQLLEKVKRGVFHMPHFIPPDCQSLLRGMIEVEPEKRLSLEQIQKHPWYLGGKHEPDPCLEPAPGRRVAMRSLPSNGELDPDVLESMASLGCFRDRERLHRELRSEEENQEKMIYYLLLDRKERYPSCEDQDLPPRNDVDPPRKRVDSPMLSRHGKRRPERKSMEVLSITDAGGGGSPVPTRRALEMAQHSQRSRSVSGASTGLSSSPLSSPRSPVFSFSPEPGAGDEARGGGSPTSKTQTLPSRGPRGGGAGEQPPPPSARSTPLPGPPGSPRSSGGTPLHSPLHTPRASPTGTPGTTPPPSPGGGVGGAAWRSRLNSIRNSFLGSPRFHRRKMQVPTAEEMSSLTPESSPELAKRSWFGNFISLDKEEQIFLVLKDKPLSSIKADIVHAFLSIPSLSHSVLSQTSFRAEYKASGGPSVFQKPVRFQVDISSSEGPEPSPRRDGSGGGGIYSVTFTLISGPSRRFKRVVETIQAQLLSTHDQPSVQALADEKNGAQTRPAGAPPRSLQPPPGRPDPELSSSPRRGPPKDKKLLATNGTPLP
Summary of the method: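 Selectivity profiling began with a 200-kinase screen at 1 μM compound; kinases above 50% inhibition were then titrated for IC50. MgATP was fixed at each enzyme's Km(app). Buffer was 20 mM HEPES pH 7.5 with 10 mM MgCl2, 1 mM DTT, 0.01% BSA and 0.0005% Tween-20. Endpoint reactions were stopped in the linear phase with 30 mM EDTA.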

Rattus norvegicus = assay: Antiinflammatory activity in acute LPS induced TNF-alpha production in Lewis rat model administered via oral dose pretreated for 4 hrs followed by LPS stimulation and measured after 90 mins […]; assay type: functional; details: 5.5 h, time 330 min
Summary of the method: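 Male Lewis rats (225-250 g, 5 per group) were fasted 18 h, then dosed orally at 0.2-60 mg/kg as a suspension in 0.5% methylcellulose/0.025% Tween 20. LPS 1 mg/kg was given i.v. 4 h later. Blood was taken by cardiac puncture 90 min after LPS. Serum TNFα was read by ELISA and drug by LC-MS/MS, three independent experiments. 4-parameter fit. Unbound values were corrected with measured rat plasma protein binding.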

[7] = Inhibition of MK2 activity in LPS induced human U937 cells preincubated with compound for 1 hr followed by LPS induction and measured after 30 mins by Western blot analysis; assay type: functional, cell-based; details: u-937
Summary of the method: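 U937 cells were pretreated with compound for 1 h, then stimulated with LPS 100 ng/ml for 30 min at 37°C. Lysates were run on SDS-PAGE and Western blotted for p-Ser78-HSP27 and total HSP27, detected with fluorescent secondary antibodies and LiCor scanning. The phospho/total ratio was expressed against the LPS-only control. Single experiment repeated three times. 4-parameter fit.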

- pIC50 [1]: < 4.60
- pIC50 [2]: 6.93
- pIC50 [3]: 7.15
- Cmax [4]: 660 nM
- bioavailability [5]: 46%
- pIC50 [6]: 6.73
- pIC50 [7]: 6.70
SMILES: Cc1ccc(-c2ccc3c(ccc4sc5c(c43)NC[C@@H](C)NC5=O)n2)cn1
- ED50 (Rattus norvegicus): 6.9 mg/kg
- ED80 (Rattus norvegicus): 19 mg/kg
